Source: ChEMBL document CHEMBL5696442, “Discovery of type II inhibitors of TGFβ-activated kinase 1 (TAK1) and mitogen-activated protein kinase kinase kinase kinase 2 (MAP4K2)” (J Med Chem, 2015)
Active and inactive are the calls of the source. The rule behind the calls is not given here.

Assays:
[1] = molecular target: Cyclin-dependent kinase 13 (Homo sapiens) (UniProt Q14004); assay: Inhibition of CHED K2 labeling site in human Huh-7 cells at 10 uM by KiNativ Profiling analysis relative to control; type: cell-based
[2] = molecular target: Tyrosine-protein kinase CSK (Homo sapiens, UniProt P41240); assay: Inhibition of CSK ACT labeling site in human A-375 cells at 5 uM by KiNativ Profiling analysis relative to control; type: cell-based
[3] = molecular target: Ephrin type-A receptor 8 (Homo sapiens) (UniProt P29322); assay: Inhibition of EPHA8 (unknown origin) at 10 uM by Ambit Kinomescan binding assay relative to control
[4] = molecular target: Serine/threonine-protein kinase 16 (Homo sapiens) (UniProt O75716); assay: Inhibition of STK16 (unknown origin) at 10 uM by Ambit Kinomescan binding assay
[5] = molecular target: AMPK alpha1/alpha2 (Homo sapiens) (UniProt P54646+Q13131); assay: Inhibition of AMPK alpha1/2 K2 labeling site in human Huh-7 cells at 1 uM by KiNativ Profiling analysis relative to control; type: cell-based
[6] = molecular target: DNA-PK/Ku70/Ku85 (Homo sapiens) (UniProt P78527+P12956+P13010); assay: Inhibition of DNAPK ATP labeling site harbouring GHDEREHPFLVKGGEDLRQDQR in human A-375 cells at 0.5 uM by KiNativ Profiling analysis relative to control; type: cell-based
[7] = molecular target: Dual specificity mitogen-activated protein kinase kinase 2 (Homo sapiens) (UniProt P36507); assay: Inhibition of MAP2K2 Lys1 labeling site in human A-375 cells at 5 uM by KiNativ Profiling analysis relative to control; type: cell-based
[8] = molecular target: Tyrosine-protein kinase receptor UFO (Homo sapiens) (UniProt P30530); assay: Inhibition of AXL (unknown origin) at 10 uM by Ambit Kinomescan binding assay
In short: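 In vitro ATP-site competition binding assay against a panel of over 420 kinases (KinomeScan), with compound tested at 10 or 1 μM.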

[9] = molecular target: Tyrosine-protein kinase JAK1 (Homo sapiens) (UniProt P23458); assay: Inhibition of JAK1 Domain 2 ACT labeling site in human Huh-7 cells at 10 uM by KiNativ Profiling analysis relative to control; type: cell-based
[10] = molecular target: Serine/threonine-protein kinase Nek5 (Homo sapiens) (UniProt Q6P3R8); assay: Inhibition of NEK5 (unknown origin) at 10 uM by Ambit Kinomescan binding assay
[11] = molecular target: Cyclin-dependent kinase-like 2 (Homo sapiens) (UniProt Q92772); assay: Inhibition of CDKL2 (unknown origin) at 10 uM by Ambit Kinomescan binding assay relative to control
[12] = molecular target: Serine/threonine-protein kinase Nek7 (Homo sapiens) (UniProt Q8TDX7); assay: Inhibition of NEK7 Lys2 labeling site harbouring VMHRDIKPANVFITATGVVK in human Huh-7 cells at 1 uM by KiNativ Profiling analysis relative to control; type: cell-based
[13] = molecular target: Ribosomal protein S6 kinase alpha-3 (Homo sapiens) (UniProt P51812); assay: Inhibition of RSK2 domain1 ACT labeling site harbouring LTDFGLSKESIDHEKK in human Huh-7 cell lysate at 1 uM by KiNativ Profiling analysis relative to control; type: subcellular
[14] = molecular target: Dual specificity mitogen-activated protein kinase kinase 1 (Homo sapiens) (UniProt Q02750); assay: Inhibition of MAP2K1 Lys2 labeling site harbouring DVKPSNILVNSR in human Huh-7 cell lysate at 1 uM by KiNativ Profiling analysis relative to control; type: subcellular
[15] = molecular target: Calcium/calmodulin-dependent protein kinase type II subunit gamma (Homo sapiens) (UniProt Q13555); assay: Inhibition of CaMK2g Lys1 labeling site harbouring TSTQEYAAKIINTK in human Huh-7 cell lysate at 1 uM by KiNativ Profiling analysis relative to control; type: subcellular
[16] = molecular target: Ribosomal protein S6 kinase alpha-3 (Homo sapiens) (UniProt P51812); assay: Inhibition of RSK2 domain1 ACT labeling site LTDFGLSKESIDHEK in human Huh-7 cell lysate at 1 uM by KiNativ Profiling analysis relative to control; type: subcellular
[17] = molecular target: T1, Scaffold protein ILK (Homo sapiens) (UniProt Q13418); assay: Inhibition of ILK Protein Kinase Domain in human A-375 cells at 0.05 uM by KiNativ Profiling analysis relative to control; type: cell-based
T1 sequence (whole entry): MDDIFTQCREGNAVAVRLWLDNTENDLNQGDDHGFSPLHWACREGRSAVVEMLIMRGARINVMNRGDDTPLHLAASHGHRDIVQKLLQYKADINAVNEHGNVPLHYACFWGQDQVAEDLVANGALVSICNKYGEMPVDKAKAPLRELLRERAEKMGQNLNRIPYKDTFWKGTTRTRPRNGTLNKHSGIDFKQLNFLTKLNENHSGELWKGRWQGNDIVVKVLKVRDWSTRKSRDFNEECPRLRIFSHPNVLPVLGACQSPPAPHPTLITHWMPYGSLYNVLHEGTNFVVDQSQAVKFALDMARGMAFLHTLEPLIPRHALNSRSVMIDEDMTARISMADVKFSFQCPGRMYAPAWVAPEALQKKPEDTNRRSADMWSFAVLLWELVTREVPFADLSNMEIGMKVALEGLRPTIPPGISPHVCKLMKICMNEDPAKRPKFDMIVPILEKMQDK

[18] = molecular target: Tyrosine-protein kinase JAK3 (Homo sapiens) (UniProt P52333); assay: Inhibition of JAK3 JH1 catalytic domain (unknown origin) at 1 uM by Ambit Kinomescan binding assay relative to control
[19] = molecular target: Rhodopsin kinase GRK1 (Homo sapiens) (UniProt Q15835); assay: Inhibition of GRK1 (unknown origin) at 1 uM by Ambit Kinomescan binding assay relative to control; values are per cent of control
[20] = molecular target: Glycogen synthase kinase-3 beta (Homo sapiens) (UniProt P49841); assay: Inhibition of GSK3B Lys2 labeling site in human A-375 cells at 0.5 uM by KiNativ Profiling analysis relative to control; type: cell-based
[21] = molecular target: Mitogen-activated protein kinase 7 (Homo sapiens) (UniProt Q13164); assay: Inhibition of ERK5 (unknown origin) at 1 uM by Ambit Kinomescan binding assay relative to control
[22] = molecular target: Mitogen-activated protein kinase 4 (Homo sapiens) (UniProt P31152); assay: Inhibition of ERK4 (unknown origin) at 1 uM by Ambit Kinomescan binding assay relative to control
[23] = molecular target: Serine/threonine-protein kinase Nek6 (Homo sapiens) (UniProt Q9HC98); assay: Inhibition of NEK6 (unknown origin) at 1 uM by Ambit Kinomescan binding assay relative to control; values are per cent of control

Chain of Ribosomal protein S6 kinase alpha-3 (Homo sapiens) (P51812 whole entry, the tested form may be a part): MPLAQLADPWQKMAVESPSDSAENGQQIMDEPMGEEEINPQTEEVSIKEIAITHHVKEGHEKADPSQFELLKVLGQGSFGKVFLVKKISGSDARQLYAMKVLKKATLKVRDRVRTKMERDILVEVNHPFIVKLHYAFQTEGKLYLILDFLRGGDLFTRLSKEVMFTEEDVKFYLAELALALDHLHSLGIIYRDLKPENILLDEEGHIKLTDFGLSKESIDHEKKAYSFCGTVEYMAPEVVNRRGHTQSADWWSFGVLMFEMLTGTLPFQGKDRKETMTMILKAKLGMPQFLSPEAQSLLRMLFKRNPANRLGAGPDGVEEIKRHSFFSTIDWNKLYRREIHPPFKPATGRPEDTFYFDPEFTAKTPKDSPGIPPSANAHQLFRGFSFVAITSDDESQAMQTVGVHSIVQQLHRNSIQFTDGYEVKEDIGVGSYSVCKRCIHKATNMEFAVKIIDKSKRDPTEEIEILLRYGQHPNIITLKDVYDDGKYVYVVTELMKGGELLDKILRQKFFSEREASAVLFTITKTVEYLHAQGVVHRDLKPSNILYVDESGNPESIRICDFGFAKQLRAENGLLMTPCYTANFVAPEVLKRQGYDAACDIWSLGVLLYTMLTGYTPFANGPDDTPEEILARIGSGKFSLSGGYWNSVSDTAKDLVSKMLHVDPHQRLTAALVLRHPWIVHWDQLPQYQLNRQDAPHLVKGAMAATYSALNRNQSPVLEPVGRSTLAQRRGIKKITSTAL
Chain of Cyclin-dependent kinase 13 (Homo sapiens) (Q14004 whole entry, looked up): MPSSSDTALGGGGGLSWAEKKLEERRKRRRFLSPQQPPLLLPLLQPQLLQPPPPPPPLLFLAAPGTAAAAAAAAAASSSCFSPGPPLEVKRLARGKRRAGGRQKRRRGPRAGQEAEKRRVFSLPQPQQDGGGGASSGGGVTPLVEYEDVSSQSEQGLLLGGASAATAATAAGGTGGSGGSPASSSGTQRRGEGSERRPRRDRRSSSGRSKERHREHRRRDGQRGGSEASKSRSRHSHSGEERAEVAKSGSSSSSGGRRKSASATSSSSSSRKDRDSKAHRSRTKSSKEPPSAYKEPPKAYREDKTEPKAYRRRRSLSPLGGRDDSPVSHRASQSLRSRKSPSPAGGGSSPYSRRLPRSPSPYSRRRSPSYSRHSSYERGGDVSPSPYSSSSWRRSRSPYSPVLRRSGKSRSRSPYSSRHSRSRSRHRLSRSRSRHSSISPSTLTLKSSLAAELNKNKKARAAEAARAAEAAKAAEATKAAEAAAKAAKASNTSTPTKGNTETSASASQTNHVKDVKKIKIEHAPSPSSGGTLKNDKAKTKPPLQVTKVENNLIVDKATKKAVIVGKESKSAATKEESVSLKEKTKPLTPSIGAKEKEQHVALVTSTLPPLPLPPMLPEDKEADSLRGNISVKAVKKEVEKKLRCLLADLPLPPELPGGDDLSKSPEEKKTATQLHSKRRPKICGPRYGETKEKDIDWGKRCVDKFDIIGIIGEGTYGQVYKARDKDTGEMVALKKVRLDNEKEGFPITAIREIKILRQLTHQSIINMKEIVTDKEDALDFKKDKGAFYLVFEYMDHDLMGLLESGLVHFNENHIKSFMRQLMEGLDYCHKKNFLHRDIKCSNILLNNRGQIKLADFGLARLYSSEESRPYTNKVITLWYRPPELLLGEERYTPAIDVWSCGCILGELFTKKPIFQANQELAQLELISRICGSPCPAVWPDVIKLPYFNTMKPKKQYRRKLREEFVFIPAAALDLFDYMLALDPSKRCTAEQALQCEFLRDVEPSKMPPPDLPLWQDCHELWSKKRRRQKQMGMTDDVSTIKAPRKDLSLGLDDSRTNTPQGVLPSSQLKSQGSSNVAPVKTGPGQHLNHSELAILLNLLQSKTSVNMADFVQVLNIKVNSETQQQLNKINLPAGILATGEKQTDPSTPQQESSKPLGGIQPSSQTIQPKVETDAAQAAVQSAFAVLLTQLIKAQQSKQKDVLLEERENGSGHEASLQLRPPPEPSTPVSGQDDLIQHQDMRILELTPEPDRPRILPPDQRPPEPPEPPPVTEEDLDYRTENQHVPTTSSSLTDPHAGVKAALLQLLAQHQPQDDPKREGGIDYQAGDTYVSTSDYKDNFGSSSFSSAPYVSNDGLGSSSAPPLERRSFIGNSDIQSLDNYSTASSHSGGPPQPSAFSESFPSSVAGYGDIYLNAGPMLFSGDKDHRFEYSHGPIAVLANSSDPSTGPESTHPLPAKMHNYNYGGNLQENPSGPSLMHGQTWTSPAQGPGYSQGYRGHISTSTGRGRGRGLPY
Chain of Tyrosine-protein kinase receptor UFO (Homo sapiens) (P30530 whole entry): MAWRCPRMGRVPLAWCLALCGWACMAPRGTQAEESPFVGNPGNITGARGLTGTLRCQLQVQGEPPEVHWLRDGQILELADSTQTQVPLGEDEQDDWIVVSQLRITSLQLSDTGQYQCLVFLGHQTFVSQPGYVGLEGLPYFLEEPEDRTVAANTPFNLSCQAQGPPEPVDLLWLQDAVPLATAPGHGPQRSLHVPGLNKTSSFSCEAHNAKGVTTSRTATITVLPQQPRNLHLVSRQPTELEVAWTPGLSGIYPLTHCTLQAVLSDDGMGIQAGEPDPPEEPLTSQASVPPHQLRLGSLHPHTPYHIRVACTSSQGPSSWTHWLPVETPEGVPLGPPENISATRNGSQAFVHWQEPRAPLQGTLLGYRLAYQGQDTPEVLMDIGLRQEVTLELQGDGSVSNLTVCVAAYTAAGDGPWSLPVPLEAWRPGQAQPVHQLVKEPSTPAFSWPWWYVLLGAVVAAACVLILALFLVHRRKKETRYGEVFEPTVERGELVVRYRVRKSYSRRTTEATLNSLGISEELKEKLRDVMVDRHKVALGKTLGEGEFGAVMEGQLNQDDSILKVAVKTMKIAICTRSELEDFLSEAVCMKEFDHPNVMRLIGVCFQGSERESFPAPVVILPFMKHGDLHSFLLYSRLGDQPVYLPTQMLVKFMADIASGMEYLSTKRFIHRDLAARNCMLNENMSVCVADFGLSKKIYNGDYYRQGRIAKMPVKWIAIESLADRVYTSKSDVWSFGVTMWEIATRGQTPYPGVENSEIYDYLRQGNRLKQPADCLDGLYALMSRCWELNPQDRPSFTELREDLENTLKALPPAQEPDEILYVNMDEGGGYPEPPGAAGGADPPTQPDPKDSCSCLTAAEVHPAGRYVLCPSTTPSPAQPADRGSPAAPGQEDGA
Chain of Mitogen-activated protein kinase 7 (Homo sapiens) (Q13164 2-816 limits assumed): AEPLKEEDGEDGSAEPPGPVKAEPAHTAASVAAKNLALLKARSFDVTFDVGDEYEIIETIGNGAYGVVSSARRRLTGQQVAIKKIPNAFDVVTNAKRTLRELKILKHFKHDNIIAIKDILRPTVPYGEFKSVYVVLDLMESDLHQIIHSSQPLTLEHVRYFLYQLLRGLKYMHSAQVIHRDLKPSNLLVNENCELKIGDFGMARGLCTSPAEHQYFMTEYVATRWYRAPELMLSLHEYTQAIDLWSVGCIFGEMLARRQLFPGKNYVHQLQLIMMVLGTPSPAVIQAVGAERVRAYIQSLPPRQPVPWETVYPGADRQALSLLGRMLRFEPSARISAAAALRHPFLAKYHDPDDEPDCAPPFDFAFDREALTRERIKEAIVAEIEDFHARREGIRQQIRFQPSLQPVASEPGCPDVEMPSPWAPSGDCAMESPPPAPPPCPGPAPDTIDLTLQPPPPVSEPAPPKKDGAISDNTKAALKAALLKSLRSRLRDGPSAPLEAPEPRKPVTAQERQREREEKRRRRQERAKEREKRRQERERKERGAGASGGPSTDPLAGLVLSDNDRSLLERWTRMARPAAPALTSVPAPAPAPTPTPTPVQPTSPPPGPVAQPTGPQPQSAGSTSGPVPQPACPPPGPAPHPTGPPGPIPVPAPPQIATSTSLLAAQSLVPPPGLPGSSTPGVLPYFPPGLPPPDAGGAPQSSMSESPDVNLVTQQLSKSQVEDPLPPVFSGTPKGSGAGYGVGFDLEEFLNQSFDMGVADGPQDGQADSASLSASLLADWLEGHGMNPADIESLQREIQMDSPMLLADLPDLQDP
Chain of Serine/threonine-protein kinase 16 (Homo sapiens) (O75716 whole entry): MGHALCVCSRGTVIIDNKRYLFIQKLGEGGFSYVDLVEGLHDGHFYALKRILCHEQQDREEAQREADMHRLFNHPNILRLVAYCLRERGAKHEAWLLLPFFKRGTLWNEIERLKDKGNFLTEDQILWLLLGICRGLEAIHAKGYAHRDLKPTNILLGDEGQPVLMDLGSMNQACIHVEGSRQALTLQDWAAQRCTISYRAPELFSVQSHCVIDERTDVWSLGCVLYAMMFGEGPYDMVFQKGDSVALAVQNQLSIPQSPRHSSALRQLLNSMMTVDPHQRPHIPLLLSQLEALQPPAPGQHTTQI
Chain of Dual specificity mitogen-activated protein kinase kinase 1 (Homo sapiens) (Q02750 whole entry): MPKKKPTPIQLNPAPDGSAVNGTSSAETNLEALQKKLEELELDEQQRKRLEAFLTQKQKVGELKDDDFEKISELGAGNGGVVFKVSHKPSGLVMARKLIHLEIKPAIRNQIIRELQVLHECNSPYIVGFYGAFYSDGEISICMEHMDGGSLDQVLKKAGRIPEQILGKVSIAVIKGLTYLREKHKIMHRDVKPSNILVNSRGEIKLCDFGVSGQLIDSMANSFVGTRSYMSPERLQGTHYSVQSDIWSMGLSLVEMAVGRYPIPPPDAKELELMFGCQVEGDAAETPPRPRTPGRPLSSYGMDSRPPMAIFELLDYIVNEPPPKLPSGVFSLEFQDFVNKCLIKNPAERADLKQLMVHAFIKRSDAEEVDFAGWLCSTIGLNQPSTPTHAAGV
Chain of Dual specificity mitogen-activated protein kinase kinase 2 (Homo sapiens) (P36507 whole entry): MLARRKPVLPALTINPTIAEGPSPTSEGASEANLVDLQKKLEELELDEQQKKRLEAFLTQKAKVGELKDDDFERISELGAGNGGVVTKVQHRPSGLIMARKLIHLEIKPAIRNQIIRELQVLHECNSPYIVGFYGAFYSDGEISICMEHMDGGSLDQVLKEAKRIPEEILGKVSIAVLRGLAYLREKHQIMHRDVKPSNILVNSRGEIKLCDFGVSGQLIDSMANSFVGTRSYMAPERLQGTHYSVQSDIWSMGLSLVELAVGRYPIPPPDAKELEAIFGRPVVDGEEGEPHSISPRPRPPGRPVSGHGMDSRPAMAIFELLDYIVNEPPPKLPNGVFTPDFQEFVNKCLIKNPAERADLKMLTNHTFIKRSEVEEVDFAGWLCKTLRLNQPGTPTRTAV

Question: Which inhibition [1] does the source give for `CCN1CCN(Cc2ccc(NC(=O)c3ccc(C)c(Oc4ccnc5[nH]ccc45)c3)cc2C(F)(F)F)CC1` here?
Answer: Its inhibition is “inactive”.

Question: And the inhibition [2]?
Answer: The inhibition was 57.7%.

Question: And the inhibition [3]?
Answer: Its inhibition is 0.1%.

Question: What about the inhibition [4] of the same molecule?
Answer: Its inhibition is “inactive”.

Question: And the inhibition [5]?
Answer: Its inhibition is 12.5%.

Question: And the inhibition [6]?
Answer: Its inhibition is -6%.

Question: And the inhibition [7]?
Answer: The inhibition was 1.3%.

Question: What about the inhibition [8] of the same molecule?
Answer: The inhibition was “inactive”.

Question: And the inhibition [9]?
Answer: Its inhibition is 41.1%.

Question: What about the inhibition [10] of the same molecule?
Answer: Its inhibition is “inactive”.

Question: What about the inhibition [11] of the same molecule?
Answer: Its inhibition is 0.9%.

Question: Which inhibition [12] does the source give for `CNc1cc(Oc2cc(C(=O)Nc3cc(N4CCN(C)CC4)cc(C(F)(F)F)c3)ccc2C)ncn1` here?
Answer: The inhibition was 6.9%.

Question: What about the inhibition [13] of the same molecule?
Answer: The inhibition was -2.2%.

Question: And the inhibition [14]?
Answer: Its inhibition is 15.6%.

Question: What about the inhibition [15] of the same molecule?
Answer: The inhibition was 6%.

Question: What about the inhibition [16] of the same molecule?
Answer: The inhibition was -5%.

Question: With `CCN1CCN(Cc2ccc(NC(=O)c3ccc(C)c(/C=C/c4cnc5[nH]ccc5c4OC)c3)cc2C(F)(F)F)CC1` as the molecule, how does the inhibition [17] read?
Answer: The inhibition was -9.6%.

Question: And the inhibition [18]?
Answer: Its inhibition is 55%.

Question: What about the residual activity [19] of the same molecule?
Answer: Its residual activity is 100%.

Question: What about the inhibition [20] of the same molecule?
Answer: Its inhibition is 34.9%.

Question: What about the inhibition [21] of the same molecule?
Answer: The inhibition was 83%.

Question: What about the inhibition [22] of the same molecule?
Answer: Its inhibition is 77%.

Question: What about the residual activity [23] of the same molecule?
Answer: Its residual activity is 100%.
